6 compounds from ChEMBL document CHEMBL4673374, “Synthesis of mitochondria-targeted coumarin-3-carboxamide fluorescent derivatives: Inhibiting mitochondrial TrxR2 and cell proliferation on breast cancer cells” (Bioorg Med Chem Lett, 2021) can be followed below.

One data set deals with SK-BR-3. Briefly: Cytotoxicity against human SK-BR-3 cells after 48 hrs by MTT assay. It counts as functional, cell-based. As to conditions: SK-BR-3, 48 h. A digest of the protocol: (§1)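 MTT viability read after 48 h exposure of three breast cancer lines and non-tumorigenic MCF-10A breast cells; IC50 reported as mean ± SD from at least three independent experiments. Butyl-TPP and tamoxifen run alongside as references. Sulforhodamine B assay used as a cross-check.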

In data set [1] the test system is MDA-MB-231. Briefly: Cytotoxicity against human MDA-MB-231 cells after 48 hrs by MTT assay. It counts as functional, cell-based. Conditions: MDA-MB-231, 48 h. In short, it runs like this:
as §1
For orientation: Tetrazolium assays rely on reduction of a dye to a coloured formazan, in cell work by metabolically active cells.

Another data set concerns MCF-10A. Description: Cytotoxicity against human MCF-10A cells after 48 hrs by MTT assay. The format is cell-based. In short, it runs like this: as §1
The subject of another data set is MCF7. Briefly: Cytotoxicity against human MCF7 cells after 48 hrs by MTT assay. Conditions: MCF7, 48 h. The format is functional, cell-based. In short, it runs like this: as §1
The nature of data set [2]: Drug uptake in human MDA-MB-231 cells assessed as blue fluorescence after 2 hrs by flow cytometric analysis. Conditions: mda-mb-231, 2 h, dose 1-16 µM. The format is ADME, cell-based. A digest of the protocol:
(§2)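 Uptake read from native blue fluorescence (λex ~420, λem ~475 nm) by flow cytometry as geometric mean intensity. Dose series read after 2 h. Time course run at 8 μM over several durations. Mean ± SD, n = 3.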
Background: Flow cytometry measures light scatter and fluorescence of single cells or particles in a stream.

Data set [3] is described as follows: Stability of compound in methanol-water after 3 days by HPLC-MS analysis. As to conditions: 72 h; time 3 day. It counts as physicochemical.
The nature of data set [4]: Drug uptake in human MDA-MB-231 cells assessed as blue fluorescence at 8 uM measured after 0.5 to 1.5 hrs by flow cytometric analysis. It counts as ADME, cell-based. As to conditions: mda-mb-231, 8 µM, TDE = time-dependent effect, time 0.5-1.5 hrs. In short, it runs like this:
as §2

In data set [5] the test system is MDA-MB-231. Description: Down regulation of TrxR expression in human MDA-MB-231 cells incubated for 48 hrs by Western blot analysis. It counts as functional, cell-based. As to conditions: dose 2-8 µM. In short, it runs like this:
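MDA-MB-231 cells exposed at 2, 4 and 8 μM for 48 h. TrxR2 protein detected by Western blot and quantified by gray-value scanning. Mean ± SD, n = 3.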

Data set [6] concerns MDA-MB-231. Briefly: Induction of apoptosis in human MDA-MB-231 cells assessed as early apoptotic cells at 8 uM incubated for 48 hrs by Annexin V-FITC/PI staining based flow cytometric analysis (reference value: 2.08 %). It counts as functional.
Data set [7] concerns MDA-MB-231. Description: Induction of cell death in human MDA-MB-231 cells assessed as reduction in cell viability preincubated with CsA for 2 hrs followed by compound addition and measured after 48 hrs by MTT assay. The format is functional, cell-based. In short, it runs like this: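 MDA-MB-231 cells pre-incubated 2 h with cyclosporin A (2 and 4 μM), then exposed to compound for 48 h. Viability read by MTT. Mean ± SD, n = 3.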

In data set [8] the test system is MDA-MB-231. Briefly: Induction of mitochondrial membrane potential loss in human MDA-MB-231 cells assessed as TMRE low/caspase low cells at 4 uM after 24 hrs by TMRE staining based flow cytometric analysis (reference value: 98.21%). It counts as functional.
The subject of data set [9] is MDA-MB-231. Description: Induction of mitochondrial membrane potential loss in human MDA-MB-231 cells assessed as TMRE low/caspase low cells at 8 uM after 24 hrs by TMRE staining based flow cytometric analysis (reference value: 98.21%). The format is functional.
Data set [10] deals with MDA-MB-231. Description: Induction of apoptosis in human MDA-MB-231 cells assessed as late apoptotic or necrotic cells at 2 uM incubated for 48 hrs by Annexin V-FITC/PI staining based flow cytometric analysis (reference value: 3.51 %). The format is functional.
Data set [11] concerns MDA-MB-231. Briefly: Induction of mitochondrial membrane potential loss in human MDA-MB-231 cells assessed as TMRE low/caspase low cells at 2 uM after 24 hrs by TMRE staining based flow cytometric analysis (reference value: 98.21%). It counts as functional.
Data set [12] concerns MDA-MB-231. Description: Inhibition of TrxR activity in human MDA-MB-231 cell mitochondrial extracts at 10 uM incubated for 4 hrs. As to conditions: Mitochondria. A digest of the protocol: (§3)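 MDA-MB-231 cells treated with 10 μM compound for 4 h. Total-cell and mitochondrial extracts assayed for TrxR activity with a micro oxidized thioredoxin reductase kit. Mean ± SD, n = 3.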

Data set [13] deals with MDA-MB-231. Description: Induction of cell death in human MDA-MB-231 cells assessed as reduction in cell viability at 2 to 8 uM preincubated with BSO for 24 hrs followed by compound addition and measured after 24 hrs MTT assay. It counts as functional. Conditions: dose 2-8 µM. In short, it runs like this: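 MDA-MB-231 cells pretreated with buthionine sulfoximine (50 μM, 24 h) to deplete GSH, then exposed to test compound for a further 24 h. Viability read by MTT. Means ± SD, n = 3.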

For data set [14], the system named is MDA-MB-231. Briefly: Induction of mitochondrial membrane potential loss in human MDA-MB-231 cells assessed as TMRE high cells at 8 uM after 24 hrs by TMRE staining based flow cytometric analysis (reference value: 1.79%). It counts as functional.
A short description of data set [15]: Drug localization in mitochondria of human MDA-MB-231 cells at 1 uM incubated for 30 mins by MTDR staining based laser confocal microscopic analysis. Conditions: mda-mb-231, 0.5 h. The format is ADME.
For data set [16], the system named is MDA-MB-231. Briefly: Induction of apoptosis in human MDA-MB-231 cells assessed as late apoptotic or necrotic cells at 8 uM incubated for 48 hrs by Annexin V-FITC/PI staining based flow cytometric analysis (reference value: 3.51 %). The format is functional.
Data set [17] deals with MDA-MB-231. Briefly: Induction of mitochondrial membrane potential loss in human MDA-MB-231 cells after 24 hrs by TMRE staining based flow cytometric analysis. Conditions: dose 2-8 µM. The format is functional, cell-based.
The test system of data set [18] is MDA-MB-231. Briefly: Induction of ROS generation in human MDA-MB-231 cells after 6 hrs by DCFH-DA staining based flow cytometric analysis. The format is functional, cell-based. A digest of the protocol: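 MDA-MB-231 cells treated for 6 h, then intracellular ROS probed with DCFH-DA. Geometric mean fluorescence measured by flow cytometry. Mean ± SD, n = 3.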

In data set [19] the test system is MDA-MB-231. Description: Induction of apoptosis in human MDA-MB-231 cells assessed as early apoptotic cells at 2 uM incubated for 48 hrs by Annexin V-FITC/PI staining based flow cytometric analysis (reference value: 2.08 %). It counts as functional.
In data set [20] the test system is MDA-MB-231. Description: Induction of mitochondrial membrane depolarization in human MDA-MB-231 cells at 2 to 8 uM preincubated with BSO for 24 hrs followed by compound addition by flow cytometric analysis. It counts as functional. Conditions: dose 2-8 µM. A digest of the protocol: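 MDA-MB-231 cells pretreated with 50 μM buthionine sulfoximine for 24 h to deplete GSH, then exposed to compound. Mitochondrial membrane potential determined by flow cytometry. Mean ± SD, n = 3.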

Data set [21] has as its system MDA-MB-231. Briefly: Induction of mitochondrial membrane potential loss in human MDA-MB-231 cells assessed as TMRE high cells at 4 uM after 24 hrs by TMRE staining based flow cytometric analysis (reference value: 1.79%). The format is functional.
The test system of data set [22] is MDA-MB-231. Description: Induction of mitochondrial membrane potential loss in human MDA-MB-231 cells assessed as TMRE high cells at 2 uM after 24 hrs by TMRE staining based flow cytometric analysis (reference value: 1.79%). The format is functional.
Data set [23] deals with MDA-MB-231. Description: Inhibition of TrxR activity in human MDA-MB-231 cells at 10 uM incubated for 4 hrs. It counts as cell-based. A digest of the protocol: as §3
Data set [24] has as its system MDA-MB-231. Briefly: Induction of apoptosis in human MDA-MB-231 cells assessed as late apoptotic or necrotic cells at 4 uM incubated for 48 hrs by Annexin V-FITC/PI staining based flow cytometric analysis (reference value: 3.51 %). It counts as functional.
Data set [25] is described as follows: Drug localization in mitochondria of human MDA-MB-231 cells at 1 uM incubated for 30 mins in presence of CCCP by MTDR staining based laser confocal microscopic analysis. It counts as ADME. As to conditions: mda-mb-231, 0.5 h.
In data set [26] the test system is MDA-MB-231. Briefly: Induction of apoptosis in human MDA-MB-231 cells assessed as early apoptotic cells at 4 uM incubated for 48 hrs by Annexin V-FITC/PI staining based flow cytometric analysis (reference value: 2.08 %). It counts as functional.

SMILES strings stand for the structures. The source made the active and inactive calls. The rule behind the calls is not given here.

As to `CCCC[P+](c1ccccc1)(c1ccccc1)c1ccccc1`, the IC50 (usually the concentration needed to halve the response being measured) in the data set with SK-BR-3 was above 100 µM; with MDA-MB-231 [1] it was above 100 µM; in the data set on MCF-10A it was above 100 µM; with MCF7 it was 57.4 µM.

For the compound `CCCCNC(=O)c1cc2ccc(N(CC)CC)cc2oc1=O`, the IC50 in the data set with SK-BR-3, in the data set on MDA-MB-231 [1], in the data set with MCF-10A and with MCF7 was above 100 µM each time.

For `CC/C(=C(\c1ccccc1)c1ccc(OCCN(C)C)cc1)c1ccccc1` [TAMOXIFEN], the IC50 is above 50 µM in the data set on MCF-10A and 15.2 µM in the data set with MCF7.

Regarding `CCN(CC)c1ccc2cc(C(=O)OCCCC[P+](c3ccccc3)(c3ccccc3)c3ccccc3)c(=O)oc2c1`, the Drug uptake result is reported as “Dose-dependent effect” in data set [2] and “Tde” in data set [4]. The IC50 in the data set with SK-BR-3 was determined as 30.9 µM; in the data set on MDA-MB-231 [1] it was 29.4 µM; in the data set with MCF-10A it was 83.7 µM; in the data set with MCF7, 27.8 µM. Further, in data set [3], the Stabilty result is reported as “Unstable”.

With `CCN(Cc1ccccc1)c1ccc2cc(C(=O)NCCCC[P+](c3ccccc3)(c3ccccc3)c3ccccc3)c(=O)oc2c1`, the IC50 in the data set on SK-BR-3 was 2.73 µM; in the data set with MDA-MB-231 [1], 3.73 µM; in the data set on MCF-10A it was 15.1 µM; with MCF7, 4.9 µM.

For `CCN(CC)c1ccc2cc(C(=O)NCCCC[P+](c3ccccc3)(c3ccccc3)c3ccccc3)c(=O)oc2c1`, the result in the data set on MDA-MB-231 [5] was Active. The Activity with MDA-MB-231 [6] is 1.89%; in the data set on MDA-MB-231 [8], 70.55%; in the data set on MDA-MB-231 [9], 60.63%; in the data set on MDA-MB-231 [10] it was 14.69%; with MDA-MB-231 [11], 78.96%; in the data set with MDA-MB-231 [13], 50%. Moreover, the Activity in the data set with MDA-MB-231 [14] is 39.37%; in the data set with MDA-MB-231 [16], 65.07%; in the data set with MDA-MB-231 [17], “Dose-dependent effect”; in the data set on MDA-MB-231 [18] it was “Dose-dependent effect”; with MDA-MB-231 [19], 1.2%; in the data set on MDA-MB-231 [20], 13%. In addition, the Activity with MDA-MB-231 [21] came out at 29.45%; in the data set on MDA-MB-231 [22] it was 21.04%; with MDA-MB-231 [24] it was 24.09%; in the data set with MDA-MB-231 [26] it was 6.47%. For the same compound, the result with MDA-MB-231 [7] was inactive. Also, the Drug uptake result in data set [2] is “Dose-dependent effect”; in [15], “Active”; in [25], “Not Active”; in data set [4], “Tde”. The IC50 in the data set with SK-BR-3 amounted to 3.46 µM; in the data set on MDA-MB-231 [1], 3.03 µM; with MCF-10A, 45.3 µM; with MCF7, 3.26 µM. Besides, in data set [3], the Stabilty entry is given as “Stable”. The inhibition result in the data set on MDA-MB-231 [12] and in the data set on MDA-MB-231 [23] was “Active” throughout.
